# ChEMBL document CHEMBL2434958, “Identification of a novel series of orexin receptor antagonists with a distinct effect on sleep architecture for the treatment of insomnia” (J Med Chem, 2013)
# Legend:
# Orexin receptor type 2 = biological target: T1, Orexin receptor type 2 (Homo sapiens, UniProt O43614); assay: Antagonist activity at human OX2 receptor expressed in HEK cells assessed as inhibition of orexin A-induced Ca2+ accumulation after 1 hr by Fluo-4-AM staining-based FLIPR assay; format: functional, cell-based, HEK293
# T1 sequence (O43614 whole entry): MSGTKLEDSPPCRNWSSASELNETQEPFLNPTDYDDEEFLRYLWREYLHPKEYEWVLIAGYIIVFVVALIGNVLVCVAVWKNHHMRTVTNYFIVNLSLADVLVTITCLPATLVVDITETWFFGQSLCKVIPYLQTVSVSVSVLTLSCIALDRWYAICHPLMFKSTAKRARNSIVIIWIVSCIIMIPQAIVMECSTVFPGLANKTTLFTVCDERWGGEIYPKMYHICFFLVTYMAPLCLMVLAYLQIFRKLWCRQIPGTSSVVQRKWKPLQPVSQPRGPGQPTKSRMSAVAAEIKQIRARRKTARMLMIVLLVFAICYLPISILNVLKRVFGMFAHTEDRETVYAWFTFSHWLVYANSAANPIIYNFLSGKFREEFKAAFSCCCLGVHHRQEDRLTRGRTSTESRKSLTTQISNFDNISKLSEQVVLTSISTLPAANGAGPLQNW
# In short: (§1)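 Recombinant CHO or HEK cells expressing human OX1R or OX2R, serum-deprived overnight in HEPES buffer pH 7.4 with 1% BSA. Cells were loaded with 2 μM Fluo4-AM plus 0.1 mM probenecid for 1 h. Compound (up to eight concentrations, usually 10⁻⁹–10⁻⁵ M) was added first, then submaximal orexin A 1 h later. Curves run in triplicate; pKi from IC50 by Cheng–Prusoff.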
# [1] = biological target: T2, Orexin/Hypocretin receptor type 1 (Homo sapiens, UniProt O43613); assay: Antagonist activity at human OX1 receptor expressed in CHO cells assessed as inhibition of orexin A-induced Ca2+ accumulation after 1 hr by Fluo-4-AM staining-based FLIPR assay; format: functional, cell-based; conditions: for pIC50: cho; in short: as §1
# T2 sequence (O43613 whole entry): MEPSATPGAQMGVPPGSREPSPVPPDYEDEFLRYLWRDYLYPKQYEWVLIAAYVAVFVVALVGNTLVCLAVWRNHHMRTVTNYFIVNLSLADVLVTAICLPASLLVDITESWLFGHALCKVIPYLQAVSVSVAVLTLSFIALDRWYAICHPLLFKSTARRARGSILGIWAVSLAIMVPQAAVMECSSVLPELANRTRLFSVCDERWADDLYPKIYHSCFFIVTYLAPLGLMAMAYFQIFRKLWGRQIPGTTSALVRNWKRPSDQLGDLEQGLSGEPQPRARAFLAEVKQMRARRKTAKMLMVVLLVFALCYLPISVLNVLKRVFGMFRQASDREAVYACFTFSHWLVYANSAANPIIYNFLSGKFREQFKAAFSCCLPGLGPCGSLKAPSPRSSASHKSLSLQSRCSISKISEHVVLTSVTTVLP
# [2] = Volume of distribution at steady state in C57BL/6 mouse at 1 mg/kg, iv; format: ADME, organism-based; parameters: dose 1 mg/kg, route intravenous; conditions: in vivo, read-out: Vdss
# In short: (§2)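 Cassette PK in male C57BL/6 mice (20–30 g), up to five test compounds plus one reference. Iv 1 mg/kg in NMP/blank plasma 10/90 v/v, 5 mL/kg, saphenous vein. Oral 3 mg/kg suspended in 0.5% w/v carboxymethylcellulose in water/Tween 80 (99.5/0.5), 10 mL/kg gavage. Blood sampled 5 min (iv) or 15 min (po) to 24 h, n = 3 per time point, measured by LC/MS/MS.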
# [3] = Total blood clearance in C57BL/6 mouse at 1 mg/kg, iv; format: ADME, organism-based; parameters: dose 1 mg/kg, route intravenous; in short: as §2
# [4] = AUC (infinity) in C57BL/6 mouse blood at 3 mg/kg, po; format: ADME, organism-based; parameters: time infinity, dose 3 mg/kg, route oral; in short: as §2
# [5] = Oral bioavailability in C57BL/6 mouse blood at 3 mg/kg; format: ADME, organism-based; in short: as §2
# [6] = Cmax in C57BL/6 mouse blood at 3 mg/kg, po; format: ADME, organism-based; parameters: dose 3 mg/kg, route oral; in short: as §2
# [7] = Ratio of drug level in brain to blood in C57BL/6 mouse at 3 mg/kg, po after 15 mins; format: ADME, organism-based; parameters: dose 3 mg/kg, route oral
# In short: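 Male C57BL/6 mice (20–30 g), cassette dosing of up to five compounds plus a reference. Blood and brain collected 15 min post-dose, n = 3. Brain homogenised in 2 mM KH2PO4 and extracted with acetonitrile. LC/MS/MS quantitation; mean brain/blood ratio.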
Structure (SMILES),Ki (Orexin receptor type 2) [nM],Ki [1] [nM],other results
Cc1cc(C)nc(N2CCC3(CCCN(Cc4[nH]nnc4-c4ccccc4)C3=O)CC2)n1,1.17,708,–
O=C1N(Cc2c[nH]c3ccccc23)CCCC12CCN(c1cnccn1)CC2,309,–,pIC50 [1]: > 5
Cc1cc(C)nc(N2CCC3(CCCN(Cc4nn(C)cc4-c4ccccc4)C3=O)CC2)n1,17.4,813,–
O=C1N(Cc2c[nH]c3ccccc23)CCCC12CCN(c1ncccn1)CC2,550,–,pIC50 [1]: > 5
Cc1ccc(C)c(CN2C(=O)CCCC23CCN(c2cnc4ccccc4n2)CC3)c1,12.9,58.9,–
O=C1CCCC2(CCN(c3cnc4ccccc4n3)CC2)N1Cc1ccccc1,589,1480,–
O=C1CCCC2(CCN(c3cnc4ccccc4n3)CC2)N1Cc1cccc2[nH]ccc12,0.457,9.12,Vd [2]: 3.1 L/kg; clearance [3]: 188 mL/min/kg; AUC(0-inf) [4]: 0.031 µM·h; bioavailability [5]: 5%; Cmax [6]: 18 nM; Kp at 0.25 h [7]: 0.2

# More lines, in order of falling Ki (Orexin receptor type 2), values ahead:
Ki (Orexin receptor type 2) [nM],Ki [1] [nM],Structure (SMILES),other results
20.9,1450,Cc1cc(C)nc(N2CCC3(CCCN(Cc4cn(C)c5ccccc45)C3=O)CC2)n1,–
6.92,490,Cc1cc(C)nc(N2CCC3(CCCN(Cc4n[nH]c5ccccc45)C3=O)CC2)n1,–
3.16,18.6,O=C1CCCC2(CCN(c3nc4ccccc4o3)CC2)N1Cc1cccc2[nH]ccc12,–
0.166,20.4,COc1ccc2[nH]cc(CN3CCCC4(CCN(c5nc(C)cc(C)n5)CC4)C3=O)c2c1,–
